ChEMBL document CHEMBL4680306, “The 3-D conformational shape of N-naphthyl-cyclopenta[d]pyrimidines affects their potency as microtubule targeting agents and their antitumor activity” (Bioorg Med Chem, 2021)
Active and inactive are the calls of the source. No cut-off for these calls is given here.

How the values were obtained:
A549 = assay: Cytotoxicity against human A549 cells assessed as inhibition of cell growth measured after 48 hrs by SRB assay; assay type: functional
UO-31 = assay: Cytotoxicity against human UO-31 cells assessed as inhibition of cell growth measured after 48 hrs by SRB assay; assay type: functional
SK-OV-3 = assay: Antiproliferative activity against human SK-OV-3 cells assessed as decrease in cell growth measured after 48 hrs by SRB method; assay type: functional, cell-based; settings: SK-OV-3, 48 h
ACHN = assay: Cytotoxicity against human ACHN cells assessed as inhibition of cell growth measured after 48 hrs by SRB assay; assay type: functional
OVCAR-5 = assay: Cytotoxicity against human OVCAR-5 cells assessed as inhibition of cell growth measured after 48 hrs by SRB assay; assay type: functional
HCT-15 = assay: Cytotoxicity against human HCT-15 cells assessed as inhibition of cell growth measured after 48 hrs by SRB assay; assay type: functional
SNB-19 = assay: Cytotoxicity against human SNB-19 cells assessed as inhibition of cell growth measured after 48 hrs by SRB assay; assay type: functional
K562 = assay: Cytotoxicity against human K562 cells assessed as inhibition of cell growth measured after 48 hrs by SRB assay; assay type: functional
CAKI-1 = assay: Cytotoxicity against human CAKI-1 cells assessed as inhibition of cell growth measured after 48 hrs by SRB assay; assay type: functional
TK-10 = assay: Cytotoxicity against human TK-10 cells assessed as inhibition of cell growth measured after 48 hrs by SRB assay; assay type: functional
HT-29 = assay: Cytotoxicity against human HT-29 cells assessed as inhibition of cell growth measured after 48 hrs by SRB assay; assay type: functional
COLO 205 = assay: Cytotoxicity against human COLO 205 cells assessed as inhibition of cell growth measured after 48 hrs by SRB assay; assay type: functional
SN12C = assay: Cytotoxicity against human SN12C cells assessed as inhibition of cell growth measured after 48 hrs by SRB assay; assay type: functional
HCC 2998 = assay: Cytotoxicity against human HCC 2998 cells assessed as inhibition of cell growth measured after 48 hrs by SRB assay; assay type: functional
PC-3 = assay: Cytotoxicity against human PC-3 cells assessed as inhibition of cell growth measured after 48 hrs by SRB assay; assay type: functional
U-251 = assay: Antitumour activity against human U251 cells xenografted in NCr athymic nude nu/nu mouse assessed as decrease in tumour growth at 17.5 mg/kg twice in a week; assay type: functional, organism-based
SK-MEL-2 = assay: Cytotoxicity against human SK-MEL-2 cells assessed as inhibition of cell growth measured after 48 hrs by SRB assay; assay type: functional
MDA-MB-435 = assay: Cytotoxicity against human MDA-MB-435 cells assessed as inhibition of cell growth measured after 48 hrs by SRB assay; assay type: functional
OVCAR-8 = assay: Cytotoxicity against human OVCAR-8 cells assessed as inhibition of cell growth measured after 48 hrs by SRB assay; assay type: functional
MOLT-4 = assay: Cytotoxicity against human MOLT-4 cells assessed as inhibition of cell growth measured after 48 hrs by SRB assay; assay type: functional
HOP-62 = assay: Cytotoxicity against human HOP-62 cells assessed as inhibition of cell growth measured after 48 hrs by SRB assay; assay type: functional
HeLa = assay: Antiproliferative activity against human HeLa cells assessed as decrease in cell growth measured after 48 hrs by SRB method; assay type: functional, cell-based
Bos taurus = species on record: Bos taurus; assay: Inhibition of [3H]colchicine binding to bovine tubulin at 1 uM measured after 10 mins by scintillation counting
How it was run: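 Purified bovine brain tubulin at 1.0 µM was mixed with 5.0 µM [3H]colchicine and inhibitor, plus components that stabilize colchicine binding, in 5% DMSO; tubulin was added last, on ice. Binding ran 10 min at 37 °C and was stopped with ice water. Mixtures were filtered through stacked DEAE-cellulose filters, and bound radiolabel was measured by scintillation counting.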

Hs-578T = assay: Cytotoxicity against human Hs-578T cells assessed as inhibition of cell growth measured after 48 hrs by SRB assay; assay type: functional
[1] = Induction of microtubule depolymerisation in rat A-10 cell line measured after 18 hrs by indirect immunofluorescence method; settings: a10
How it was run: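 Rat A-10 cells, chosen because they arrest in interphase without significant mitotic accumulation, were exposed to compounds for 18 h. Cellular microtubules were then visualized by indirect immunofluorescence. EC50 values come from at least three independent experiments.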

SNB-75 = assay: Cytotoxicity against human SNB-75 cells assessed as inhibition of cell growth measured after 48 hrs by SRB assay; assay type: functional
M14 = assay: Cytotoxicity against human M14 cells assessed as inhibition of cell growth measured after 48 hrs by SRB assay; assay type: functional
DU-145 = assay: Cytotoxicity against human DU-145 cells assessed as inhibition of cell growth measured after 48 hrs by SRB assay; assay type: functional
IGROV-1 = assay: Cytotoxicity against human IGROV-1 cells assessed as inhibition of cell growth measured after 48 hrs by SRB assay; assay type: functional
786-0 = assay: Cytotoxicity against human 786-0 cells assessed as inhibition of cell growth measured after 48 hrs by SRB assay; assay type: functional

## COc1cccc2cc(N(C)c3nc(C)nc4c3CCC4)ccc12
A549
  GI50: < 10 nM
UO-31
  GI50: 10.7 nM
SK-OV-3
  IC50: 2.7 nM
ACHN
  GI50: < 10 nM
OVCAR-5
  GI50: < 10 nM
HCT-15
  GI50: < 10 nM
SNB-19
  GI50: < 10 nM
K562
  GI50: < 10 nM
CAKI-1
  GI50: < 10 nM
TK-10
  GI50: 9320 nM
HT-29
  GI50: < 10 nM
COLO 205
  GI50: < 10 nM
SN12C
  GI50: < 10 nM
HCC 2998
  GI50: < 10 nM
PC-3
  GI50: < 10 nM
U-251
  inhibition: Active
SK-MEL-2
  GI50: < 10 nM
MDA-MB-435
  GI50: < 10 nM
OVCAR-8
  GI50: < 10 nM
MOLT-4
  GI50: < 10 nM
HOP-62
  GI50: < 10 nM
HeLa
  IC50: 3.4 nM
Bos taurus
  inhibition: 86%
Hs-578T
  GI50: < 10 nM
[1]
  EC50: 4.5 nM
SNB-75
  GI50: 1890 nM
M14
  GI50: < 10 nM
DU-145
  GI50: < 10 nM
IGROV-1
  GI50: < 10 nM
786-0
  GI50: < 10 nM
